Among the data in the RNAGym collection of RNA variant scans (doi:10.1126/science.aae0568) are yeast fitness values, retold here.

This sample holds only a part of the variants without activity.

B1: tRNA (parent)
chain: GUUCCGUUGGCGUAAUGGUAACGCGUCUCCCUCCUAAGGAGAAGACUGCGGGUUCGAGUCCCGUACGGAACG

The variants in this series derive from B1. As to the kind of experiment: yeast fitness relative to wild type (ratio to wild type); higher = fitter; tRNA-Arg(CCU), competitive growth, 37 C, YPD. In outline:
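Start and end populations of a pooled competition were compared by 100-nucleotide paired-end sequencing of gene amplicons. The Saccharomyces cerevisiae strains carried tRNA-Arg(CCU) gene variants at the native genomic locus, synthesised with a 3% per-site mutation rate at 69 sites, and competed in YPD at 37°C for 24 hours in six parallel replicates. Darwinian fitness relative to wild type was based on the change in genotype frequencies. Genotypes required ≥ 100 starting reads, and estimates < 0.5 were set to 0.5.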
For the variant GUUCCGUUGGCGUAAUGGGAACGCGUCUCCCUCCUAAGGAGAAGACCGCGGGUUCGAGUCCCGGACGGAACG, the yeast fitness is 0.536.

GUUCCGUUGGCGUAAUGGGAACGCGUCUCCCUCAUAAGGAGAAGACUGCGGGUUCGAGUCCCGUACGGAACG: the yeast fitness came to 0.87.

As for GUUCCGUUGGCGUAAUGGGAACGCGUCUCCCUCAUAAGGAGAAGACUGCAGGUUCGAGUCCCGUACGGAACG, the yeast fitness was no more than 0.5.

On to GUUCCGUUGGCGUAAUGGUCACGCGUCUCCCUCAUAGGGAGAAGAAUGCGGGUUCGAGUCCCGUACGGAACG, for which the yeast fitness is 0.541.

Turning to GUUCCGUUGGCGUAAUGGGAACGCGUCUCCCUCCUAAGGAGAAGACUGCGGGUUCGAGUCGCGUACGGAACG, the yeast fitness was determined as 0.575.

Turning to GUUCCGUUGGCGUAAUGGGAACGCGUCUCCCUCCUAAAGAGAAGACUGCAGGUUCGAGUCCCGUACGGAACG, the yeast fitness is no more than 0.5.

As to GUUCCGUUGGCGUAAUGGUCGCGCGUCUCCCUCCUAAGGAGAAGACUGCCGGUUCGAGUCCCGUCCGGAACG, the yeast fitness is no more than 0.5.

On to GUUCCGUUGGCGUAAUGGUCACGCGUCUCCUUCCUAAGGGGAAGACUGCGGCUUCGAGUCCCGUGCGGAACG, for which the yeast fitness was determined as 0.551.

For the variant GUUCCGUUGGCGUAAUGGGAACGGGUCUCCCUCCUAAGGAGAAGACUGCGGGUUCGAGUCCCGUACGGAACG, the yeast fitness worked out at 0.553.

As to GUUCCGUUGGCGUAAUGGUCACGCGUCUCCCUCCUUAGCAGAAGACUACGGGUUCGAGUCCCGUACGGAACG, the yeast fitness is no more than 0.5.

As to GUUCCGUUGGCGUAAUGGUCACGCCUCUCCCUCCUAAGGUGAAGACUGCGGGUUCGAGUCCCGUACGGAACG, the yeast fitness came out at 0.605.

Consider GUUCCGUUGGCGUAAUGGUCACGCGUCUCCCUCCUAAGGAGACGACUGCGGGUUCGAGUCCCGUACGUAACG, for which the yeast fitness was no more than 0.5.

Regarding GUUCCGUUGGCGUAAUGGUCACGGGUAUCCCUCCUAAGGAGAAAACUGCGGGUUCGAGGCCCGUCCGGAACG, the yeast fitness is no more than 0.5.

As for GUUCCGUUGGCGUAAUGGGAACGCGUCUCCCUCCUAAGGAGAAGACCGCGGGUUCGAGUCCCGUAUGGAACG, the yeast fitness turned out to be 0.786.

Regarding GUUCCGUUGGCGUAAUGGUCACGCGUUUCCCUCGUAAGGAGAAGACUGCGGGUUCGAGUCUGGUACGGAACG, the yeast fitness was 0.616.

For GUUCCGUUGGCGUAAUGGUCACGCGUCUCCCUCCUAAGGAGACGACUGAGGGUACGAAUACCGUACGGAACG, the yeast fitness was no more than 0.5.

Take GUUCCGUUGGCGUAAUGGUCACGCGUUUCCCUCCUAAGGAGAAGACUGCGGGUUCGAGUCCCGUAUCGAACG: the yeast fitness is no more than 0.5.

For the variant GUUCCGUUGGCGUAAUGGUCACGCGUCUCCCUCCUAAGGAGAAGACUGCGGGUUCGAGUCCCGUACGGUACG, the yeast fitness turned out to be 1.04.

As for GUUCCGUUGGCGUAAUGGUCACGUGUGUCCCUCCUAAGGAGAAGACUGAGGGCUCGAGUCCGGUACGGAACG, the yeast fitness was no more than 0.5.

As to GUUCCGUUGGCGUAAUGGUCACGCGUCUCCAUCCUAAGGAGAAGACUACGGGUUCGAGCCCCGUACGGAACG, the yeast fitness is no more than 0.5.

Turning to GUUCCGUUGGCGUAAUGGUCACGCGUCUCCCUCCUACGGAGAAGACUGCGGGUUCGAGUCCCGUACGGAACG, the yeast fitness was determined as 0.762.

GUUCCGUUGGCGUAAUGGGAACGCGUCUCCCGCCUAAGGAGAAGACUGCGCGUUCGUGUCCCGUACGGAACG: the yeast fitness is no more than 0.5.

As for GUUCCGUUGGCGUAAUGGUCACGCGUCUCCCUACUAAGGACAAGACUGGGGGUUCGAGUCCCGUACGGAACG, the yeast fitness stood at 0.519.

Regarding GUUCCGUUGGCGUAAUGGUCACGCGUAUCCCUCCUAAGGAGAAGACUGCGGAUUCGAGUCCCGUACGGAACG, the yeast fitness is no more than 0.5.

For the variant GUUCCGUUGGCGUAAUGGUCACGCGUCUCCCUCCUAAGGAGAAGACUGCGGGUUCGAGUCUCGUACGGUACG, the yeast fitness stood at 0.61.

Consider GUUCCGUUGGCGUAAUGGUCACGCGUCUCCCUCCUAAGGAGAAGACUGCGGGUUCGAGUUCCGUACGGUACG, for which the yeast fitness is 0.617.

As for GUUCCGUUGGCGUAAUGGUCACGUGUCUCCCUCCUAAGGAGAAGACUGUGGGUUCGAGUCCCGUACGGAACG, the yeast fitness turned out to be 0.602.

With GUUCCGUUGGCGUAAUGGUCACGCGUCUCCCUCCUAAGGAGAAGUCUGCGGGUUUGAGUCCCGUACGGAACG, the yeast fitness was no more than 0.5.

Turning to GUUCCGUUGGCGUAAUGGUCACGGGUCUCCCUGCUAAGGAGUAGACUGCGGGUUCGCGUCCCGUACCGAACG, the yeast fitness turned out to be 0.645.

Take GUUCCGUUGGCGUAAUGGUCACGCGUCUCCCUUCUAGGGAGAAGACUGGGGGUUCGGGUCCCGUACGGAACG: the yeast fitness was no more than 0.5.

On to GUUCCGUUGGCGUAAUGGUCGCGCGUCUCCCUCCUAAGGAGAAGACUGCGGGUUCGGGUCCCGUACGGAACG, for which the yeast fitness came out at 0.744.

In the case of GUUCCGUUGGCGUAAUGGGAACGCGUCUCCCUCCUAAGGAGAAGACUGCGGGUUGGAGUCCCGUACGGUACG, the yeast fitness turned out to be 0.54.

On to GUUCCGUUGGCGUAAUGGGAACGCGUCGCCCUCCUAAGGAGAAGACUGCGGGUUCGAGUCCCGUACGGAACG, for which the yeast fitness turned out to be 0.551.

Turning to GUUCCGUUGGCGUAAUGGUCUCGCGUCUCUAUCCUAAGGAGAAGACUGCGGGUUCGAGUCCCAUACGGAACG, the yeast fitness is 0.628.

With GUUCCGUUGGCGUAAUGGUCACGCGUCUCCCUCCUAGGGAGAAGACUGGGGGAUCGAGUUCCGUACGGCACG, the yeast fitness was determined as 0.57.

Turning to GUUCCGUUGGCGUAAUGGUCACGCGUCUCCCUCCUAAGGAGAAGACUGCGGGUUCGAGUCCCGUACGGAGCG, the yeast fitness is 0.925.

As to GUUCCGUUGGCGUAAUGGUCACGCGUCUUCCUCCUAAGGAGAAGACUGGGGGUUCGAGUCCCGUACGGAUCG, the yeast fitness was no more than 0.5.

In the case of GUUCCGUUGGCGUAAUGGUCACGCGUCUCCCUCCUAAGGAGAAGAGUGCGGGUUCGAGUCCCGUACGGAGCG, the yeast fitness came to 0.668.
